3 molecules from ChEMBL document CHEMBL4665717, “New V1a receptor antagonist. Part 2. Identification and optimization of triazolobenzazepines” (Bioorg Med Chem Lett, 2020) can be followed below.

Each structure is given as a SMILES string.

The target of data set [1] is T1, Vasopressin V1a receptor (Homo sapiens, UniProt P37288). Description: Inhibition of human V1a receptor expressed in human 1321N1 cells assessed as decrease in Arg8-vasopressin-stimulated calcium flux by fluorometric calcium assay. The data set is classed as functional, cell-based. In short, it runs like this: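 1321N1 cells expressing human V1a receptor stimulated with (Arg8)-vasopressin. Intracellular Ca2+ change measured. IC50 values averaged from at least three independent measurements.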
T1 sequence (P37288 whole entry): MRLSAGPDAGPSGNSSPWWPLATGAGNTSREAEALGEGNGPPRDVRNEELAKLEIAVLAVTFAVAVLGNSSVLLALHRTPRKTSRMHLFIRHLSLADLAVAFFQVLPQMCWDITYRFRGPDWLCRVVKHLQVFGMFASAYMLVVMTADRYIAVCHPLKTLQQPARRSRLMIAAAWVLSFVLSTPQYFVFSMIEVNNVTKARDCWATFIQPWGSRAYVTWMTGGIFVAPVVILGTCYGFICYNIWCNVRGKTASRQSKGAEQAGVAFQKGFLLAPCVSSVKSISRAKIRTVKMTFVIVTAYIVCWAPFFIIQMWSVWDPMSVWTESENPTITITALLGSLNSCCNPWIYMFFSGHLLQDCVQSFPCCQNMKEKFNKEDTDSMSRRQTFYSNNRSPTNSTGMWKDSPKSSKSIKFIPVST
In general terms: Calcium flux is commonly read through the fluorescence of an indicator in the cells.

Data set [2] in a line: Apparent permeability across apical to basolateral side in vinblastine-treated human Caco-2 cells at 1 uM by HPLC-UV analysis. It counts as ADME. The method in brief: (§1)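 Bidirectional transport across VB-Caco-2 monolayers with test compound at 1 or 10 µM. Apparent permeability A→B reported, with PDR from the two directions.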
A general note: Caco-2 cells form a polarised layer with tight junctions and transporters.

In a further data set the test system is P-glycoprotein. Description: Efflux ratio of Apparent permeability across apical to basolateral side in vinblastine-treated human Caco-2 cells expressing P-glycoprotein at 1 uM by HPLC-UV analysis. It counts as ADME. The method in brief:
as §1

Data set [3] in a line: in vitro. The following applies: human.
The nature of data set [4]: in vitro. The note with it: Wistar, rat.
Data set [5] in a line: in vitro. The following applies: NMRI, mouse.
Data set [6] has as its system Mus musculus. Briefly: Anti-depression activity in mouse assessed as inhibition of oxytocin-induced scratching at 30 mg/kg, po administered before oxytocin stimulation and measured after 1 hr.
In data set [7] the target is T1, Vasopressin V1a receptor. Description: Displacement of [3H]AVP from human V1a receptor expressed in […] cells assessed as dissociation constant by radioligand binding assay. It counts as cell-based, 1321N1. In short, it runs like this:
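Membranes from 1321N1 cells expressing human V1a or V2 receptor incubated with [3H]AVP and increasing test compound concentrations. Nonspecific binding defined with 2 µM arginine-vasopressin for both receptors. IC50 taken from sigmoidal fit of displacement curves, then converted to Ki by Cheng-Prusoff.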
Background: In a radioligand displacement assay an active substance lowers the binding of a labelled ligand.

For data set [8], the target named is T2, Vasopressin V2 receptor (Homo sapiens, UniProt P30518). Description: Displacement of [3H]AVP from human V2a receptor expressed in 1132N1 cells assessed as dissociation constant by radioligand binding assay.
T2 sequence (P30518 whole entry): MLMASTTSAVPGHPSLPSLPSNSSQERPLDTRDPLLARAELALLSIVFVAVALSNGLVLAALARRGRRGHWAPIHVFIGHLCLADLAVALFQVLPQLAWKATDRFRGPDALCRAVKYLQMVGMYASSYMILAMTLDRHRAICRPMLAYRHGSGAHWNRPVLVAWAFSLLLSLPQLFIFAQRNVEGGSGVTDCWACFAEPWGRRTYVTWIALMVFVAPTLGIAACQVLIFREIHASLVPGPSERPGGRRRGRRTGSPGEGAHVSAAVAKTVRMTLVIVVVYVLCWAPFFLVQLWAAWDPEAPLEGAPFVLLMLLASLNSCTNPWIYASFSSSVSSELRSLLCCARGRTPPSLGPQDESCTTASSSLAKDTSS
In data set [9] the target is T2, Vasopressin V2 receptor. Description: Displacement of [3H]AVP from human […] receptor expressed in […] cells at 1 uM by radioligand binding assay relative to control. It counts as cell-based. The following applies: 1321N1. In short, it runs like this:
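Membranes from 1321N1 cells expressing human V1a or V2 receptor incubated with [3H]AVP and single test concentration. Nonspecific binding defined with 2 µM arginine-vasopressin.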

The species entered for data set [10] is Mus musculus. Briefly: animal or person. The following applies: ip, 1 h, read-out: INH.

As a reminder, the IC50 is the concentration that inhibits the measured activity by half. By Papp A→B is commonly meant the apparent permeability from the apical to the basolateral side of a cell layer. Usually efflux ratio stands for a quotient of directional permeabilities that is used to spot active efflux. Usually microsomal CLint stands for the rate of metabolic loss divided by the concentration. Read a high microsomal CLint as rapid turnover. For the molecule `CN1Cc2cc(Cl)ccc2-n2c(nnc2[C@H]2CC[C@H](Oc3ccccn3)CC2)C1` [BALOVAPTAN], the IC50 at Vasopressin V1a receptor [1] came out at 3 nM. The Papp A→B at 1 µM in data set [2] is 430 nm/s. Moreover, the efflux ratio at 1 µM with P-glycoprotein was 1.1. The intrinsic metabolic clearance (microsomal CLint) at 1 µM in the data set “in vitro [3]” (microsomes) is 0.5 µL/min/mg; in “in vitro [4]” (microsomes), 22 µL/min/mg; in “in vitro [5]” (microsomes), 17 µL/min/mg. Besides, in the data set on Mus musculus [6], the inhibition in vivo at 30 mg/kg was found to be 80%.

Broadly, the Ki is the equilibrium dissociation constant of an inhibitor or competing ligand from its target. With `Clc1ccc2c(c1)CCCc1nnc([C@H]3CC[C@H](Oc4ccccn4)CC3)n1-2`, the Ki was 0.8 nM at Vasopressin V1a receptor [7] and 560 nM on Vasopressin V2 receptor [8]. Besides, the half-maximal inhibitory concentration (IC50) on Vasopressin V1a receptor [1] is 1 nM. Moreover, the microsomal CLint at 1 µM in “in vitro [3]” (liver microsomes) was found to be 7 µL/min/mg; in “in vitro [4]” (liver microsomes) it was 124 µL/min/mg; in the data set “in vitro [5]” (liver microsomes) it was 94 µL/min/mg. The inhibition in vivo at 30 mg/kg in the data set on Mus musculus [6] amounted to 94%.

One may read the inhibition as the relative decrease from the control value, in per cent. Read a high inhibition as a response far below the control. For the molecule `Cc1cc([C@H]2CC[C@H](c3nnc4n3-c3ccc(Cl)cc3CC4)CC2)no1`, the Ki on Vasopressin V1a receptor [7] turned out to be 13 nM. Besides, the IC50 at Vasopressin V1a receptor [1] turned out to be 100 nM. Also, on Vasopressin V2 receptor [9], the inhibition is 9%. Moreover, the microsomal CLint at 1 µM in “in vitro [3]” (liver microsomes) was 0.3 µL/min/mg; in the data set “in vitro [4]” (liver microsomes), 13 µL/min/mg; in “in vitro [5]” (liver microsomes) it was 13 µL/min/mg. The inhibition in vivo at 10 mg/kg in the data set filed under Mus musculus [10] turned out to be 45%.
